From publication PMC6210075 (ACS Omega, 2018) come the findings set out here.

One data set concerns the target T1, FAAH (Mus musculus, UniProt O08914).
T1 sequence (O08914 1-579): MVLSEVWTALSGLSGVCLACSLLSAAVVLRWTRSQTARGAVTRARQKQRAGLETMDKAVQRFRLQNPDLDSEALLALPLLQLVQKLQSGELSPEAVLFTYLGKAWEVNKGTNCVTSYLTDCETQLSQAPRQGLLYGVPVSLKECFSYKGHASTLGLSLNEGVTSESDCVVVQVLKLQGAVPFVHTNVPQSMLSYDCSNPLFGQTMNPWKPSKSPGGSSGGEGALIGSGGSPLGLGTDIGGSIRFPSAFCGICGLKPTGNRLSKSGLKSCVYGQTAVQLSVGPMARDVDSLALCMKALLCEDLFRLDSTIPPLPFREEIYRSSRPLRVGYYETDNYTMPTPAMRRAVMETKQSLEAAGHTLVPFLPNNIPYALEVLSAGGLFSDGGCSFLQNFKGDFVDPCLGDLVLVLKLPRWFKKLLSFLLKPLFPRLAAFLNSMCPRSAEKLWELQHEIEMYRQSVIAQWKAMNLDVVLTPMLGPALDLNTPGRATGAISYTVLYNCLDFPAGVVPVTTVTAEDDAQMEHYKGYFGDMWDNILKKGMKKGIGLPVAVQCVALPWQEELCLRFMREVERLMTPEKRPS
Format: in vivo. The conditions noted are these: mice, 1 mg/kg i.p. in DMSO, 4 h after dosing. In outline: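 Male Swiss Webster mice got test compound in 20 μL DMSO i.p. and were killed 4 h later. Tissue was homogenized about fivefold by weight in 20 mM phosphate, pH 7.4, 5 mM EDTA, then diluted 1000-fold (liver) or 100-fold (brain) in 100 mM phosphate, pH 8.0, 0.1% BSA. OMP (100 μM final) hydrolysis was read by fluorescence (303/394 nm) for 10 min, normalized to BCA protein, and expressed as % of vehicle.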

Data set [1] concerns the target T2, human sEH (Homo sapiens, UniProt P34913).
T2 sequence (P34913 1-555): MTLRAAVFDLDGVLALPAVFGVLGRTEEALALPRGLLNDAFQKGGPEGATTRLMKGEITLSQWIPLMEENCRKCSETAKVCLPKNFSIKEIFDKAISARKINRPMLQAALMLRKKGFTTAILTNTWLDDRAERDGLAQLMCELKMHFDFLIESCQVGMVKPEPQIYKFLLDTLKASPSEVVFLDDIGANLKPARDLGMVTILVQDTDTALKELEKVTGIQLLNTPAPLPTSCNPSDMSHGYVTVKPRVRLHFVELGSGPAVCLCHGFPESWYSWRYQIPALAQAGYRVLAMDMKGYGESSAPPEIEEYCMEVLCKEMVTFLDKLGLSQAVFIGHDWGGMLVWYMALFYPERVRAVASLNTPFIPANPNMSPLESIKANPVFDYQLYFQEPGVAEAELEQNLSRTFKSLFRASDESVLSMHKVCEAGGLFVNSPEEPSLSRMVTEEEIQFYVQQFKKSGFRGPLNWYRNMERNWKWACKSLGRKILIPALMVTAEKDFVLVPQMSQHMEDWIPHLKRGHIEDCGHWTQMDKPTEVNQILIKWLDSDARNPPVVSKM
Put plainly: sEH fluorescent inhibition assay. Format: biochemical.

Another data set addresses T3, human FAAH (Homo sapiens, UniProt O00519).
T3 sequence (O00519 1-579): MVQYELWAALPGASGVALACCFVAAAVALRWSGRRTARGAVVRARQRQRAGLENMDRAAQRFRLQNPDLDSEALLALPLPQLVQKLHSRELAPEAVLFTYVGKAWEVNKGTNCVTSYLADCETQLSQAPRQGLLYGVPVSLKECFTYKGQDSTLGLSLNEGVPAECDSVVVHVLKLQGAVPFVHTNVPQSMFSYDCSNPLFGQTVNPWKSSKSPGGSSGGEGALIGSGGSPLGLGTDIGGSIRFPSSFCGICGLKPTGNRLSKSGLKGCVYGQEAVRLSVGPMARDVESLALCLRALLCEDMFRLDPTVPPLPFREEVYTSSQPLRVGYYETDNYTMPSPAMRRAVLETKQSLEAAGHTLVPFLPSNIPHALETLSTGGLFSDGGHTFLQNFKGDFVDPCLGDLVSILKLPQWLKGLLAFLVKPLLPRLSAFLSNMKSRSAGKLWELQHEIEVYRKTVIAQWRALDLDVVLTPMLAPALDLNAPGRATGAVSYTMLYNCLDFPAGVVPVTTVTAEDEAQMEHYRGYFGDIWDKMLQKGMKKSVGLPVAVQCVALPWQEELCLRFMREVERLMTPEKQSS
Put plainly: FAAH fluorescent inhibition assay. Type of data set: biochemical.

The nature of data set [2]: Cassette dosing pharmacokinetics in rats. The conditions noted are these: male, Sprague-Dawley, rat, whole blood, po, 1 mg/kg. Type of data set: in vivo. The method, boiled down:
(§1)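 Test compounds were given as a cassette cocktail at 1 mg/kg each, p.o. in PEG300, to groups of 4 rats or 4 mice. Blood was taken by tail vein at set intervals and group averages were used.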

Another data set has as its target T4, rat sEH (Rattus norvegicus, UniProt P80299).
T4 sequence (P80299 1-554): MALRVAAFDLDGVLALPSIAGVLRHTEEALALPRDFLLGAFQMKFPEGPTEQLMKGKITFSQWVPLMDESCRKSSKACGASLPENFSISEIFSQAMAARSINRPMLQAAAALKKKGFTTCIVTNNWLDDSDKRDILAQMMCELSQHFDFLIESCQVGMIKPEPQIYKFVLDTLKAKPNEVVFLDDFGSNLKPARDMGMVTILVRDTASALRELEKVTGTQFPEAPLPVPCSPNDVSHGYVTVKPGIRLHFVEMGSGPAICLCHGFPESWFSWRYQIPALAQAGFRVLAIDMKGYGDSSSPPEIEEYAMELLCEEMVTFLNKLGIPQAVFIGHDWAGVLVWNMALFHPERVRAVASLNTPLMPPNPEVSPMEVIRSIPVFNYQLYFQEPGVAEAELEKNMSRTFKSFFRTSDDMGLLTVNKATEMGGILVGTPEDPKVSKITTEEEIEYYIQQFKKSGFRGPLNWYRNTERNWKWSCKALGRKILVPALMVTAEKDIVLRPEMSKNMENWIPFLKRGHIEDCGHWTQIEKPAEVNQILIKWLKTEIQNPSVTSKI
The experiment in a line: sEH fluorescent inhibition assay, recombinant rat sEH. Type of data set: biochemical.

Data set [3] concerns the target T2, human sEH. The experiment in a line: FRET-based displacement assay for inhibitor dissociation from sEH. Type of data set: binding.
Data set [4] is described as follows: Cassette dosing pharmacokinetics in mice. Type of data set: in vivo. The following applies: male, Swiss Webster, mouse, whole blood, po, 1 mg/kg. In outline:
as §1

The nature of a further data set: Water solubility. Type of data set: physicochemical. The conditions noted are these: DI water, 37 °C, thermodynamic from solid. In outline: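 2–5 mg of solid was shaken in water for 2 days at 37 °C. The solution was filtered through PTFE, diluted twofold in MeOH containing 15 nM B-12, and quantified by LC/MS/MS.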

SMILES strings stand for the structures. In brackets after ≈: the same amount, converted by molar mass.

A word on the IC50: it is the concentration needed to halve the response being measured. In the case of `O=C(Nc1cccnc1)N1CCC(Cc2cccc(Oc3ccc(C(F)(F)F)cn3)c2)CC1` [PF-3845, reference compound], the “residual brain FAAH activity, % of control” value on FAAH (brain) is reported as 0.2 ± 0.1%. Further, the “residual liver FAAH activity, % of control” value at FAAH (liver) turned out to be 22 ± 2%. Besides, the IC50 was 12000 nM at human sEH [1] and 0.65 nM against human FAAH.
By AUC is commonly meant the area under the concentration-time curve, a measure of exposure. Read a high AUC as more exposure. What is called Cmax is the maximum level reached in the sampled fluid or tissue. For orientation: koff means the rate constant with which the complex falls apart. What is called solubility is how much of the substance goes into solution per volume. Lower therefore signals a poorly soluble substance. Consider `O=C(Nc1ccc(C(F)(F)F)cc1F)N1CCC(Cc2cccc(Oc3ccc(C(F)(F)F)cn3)c2)CC1` [compound 18], for which, in data set [2], the AUC is 0.6 µM·h and the Cmax amounted to 58 nM. Besides, on rat sEH, the IC50 stood at 240 nM. Moreover, the “difference in potency on sEH” value at human sEH [1] (compared to 11) is listed as less than 3 fold. Moreover, the “t1/2 (half-life on the enzyme)” value at human sEH [3] (human sEH) came to 4.4 min. The koff on human sEH [3] (read-out: koff × 10^–3) amounted to 2.7 s⁻¹. The “difference in potency on FAAH” value on human FAAH (compared to 11) was less than 3 fold. Moreover, in data set [4], the exposure (AUC) was 0.41 µM·h and the Cmax was determined as 37 nM. The amount in solution in the data set “Water solubility” (solubility at 2 days) came to 2.8 nM (≈ 1.52 ng/mL).
